Measured values: ChEMBL document CHEMBL4680134, “Structural optimization of natural product nordihydroguaretic acid to discover novel analogues as AcrB inhibitors” (Eur J Med Chem, 2020)
≈ marks a conversion by molar mass, not a printed value. One block for each compound: values may come before it.

Assays:
[1] = target: T1, Multidrug efflux pump subunit AcrB (Escherichia coli (strain K12)) (UniProt P31224); assay: Inhibition of AcrB in Escherichia coli BW25113 assessed as potentiation of tetraphenylphosphonium induced antibacterial activity by measuring fold change in tetraphenylphosphonium MIC at 128 ug/ml measured after 18 hrs by checkerboard titration method relative to tetraphenylphosphonium alone; settings: dose 128.0 µg/ml
T1 sequence (whole entry): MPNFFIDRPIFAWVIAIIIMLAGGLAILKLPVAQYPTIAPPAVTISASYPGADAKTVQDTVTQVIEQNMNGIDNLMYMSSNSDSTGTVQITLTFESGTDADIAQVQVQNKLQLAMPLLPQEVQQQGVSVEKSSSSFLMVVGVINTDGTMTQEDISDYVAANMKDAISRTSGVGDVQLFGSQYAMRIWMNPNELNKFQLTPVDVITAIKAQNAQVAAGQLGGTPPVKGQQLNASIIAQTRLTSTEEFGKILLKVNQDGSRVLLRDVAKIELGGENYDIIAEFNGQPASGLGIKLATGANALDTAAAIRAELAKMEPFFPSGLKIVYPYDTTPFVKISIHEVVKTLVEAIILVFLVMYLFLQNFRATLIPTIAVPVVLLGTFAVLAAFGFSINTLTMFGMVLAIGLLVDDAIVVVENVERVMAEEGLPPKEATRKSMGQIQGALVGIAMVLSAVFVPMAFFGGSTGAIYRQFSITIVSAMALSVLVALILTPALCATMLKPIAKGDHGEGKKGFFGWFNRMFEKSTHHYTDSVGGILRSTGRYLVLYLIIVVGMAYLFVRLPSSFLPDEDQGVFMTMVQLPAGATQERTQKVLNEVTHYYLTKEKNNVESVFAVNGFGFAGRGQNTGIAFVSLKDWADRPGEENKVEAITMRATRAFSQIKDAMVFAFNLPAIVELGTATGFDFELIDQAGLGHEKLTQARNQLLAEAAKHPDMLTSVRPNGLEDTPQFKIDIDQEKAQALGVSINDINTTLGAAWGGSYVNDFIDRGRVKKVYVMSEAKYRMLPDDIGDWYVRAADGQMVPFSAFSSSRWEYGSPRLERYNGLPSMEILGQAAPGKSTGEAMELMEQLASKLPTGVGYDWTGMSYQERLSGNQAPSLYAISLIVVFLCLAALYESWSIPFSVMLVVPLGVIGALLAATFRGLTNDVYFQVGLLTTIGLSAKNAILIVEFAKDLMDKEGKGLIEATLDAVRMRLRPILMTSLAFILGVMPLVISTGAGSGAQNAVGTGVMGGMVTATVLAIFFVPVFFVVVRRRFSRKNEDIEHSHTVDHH

Cell membrane [2] = assay: Induction of inner membrane permeabilization in CCCP treated wild type Escherichia coli BW25113 at 64 to 256 ug/ml measured after 10 mins by Di0C2(3) probe based fluorimetric method; settings: escherichia coli bw25113, 10 min, dose 64-256 µg/ml
Method in brief: (§1)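 Cells left untreated or exposed to compound at 8-256 µg/mL for 10 min, then DiOC2(3) added and fluorescence followed to plateau. Cells re-energized with 0.5% glucose; membrane potential build-up read as fluorescence rise to plateau, then dissipated with CCCP.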

[3] = Growth inhibition of Escherichia coli BW25113 expressing AcrB after 18 hrs by broth microdilution assay
Method in brief: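 MIC determined by 96-well broth microdilution in E. coli BW25113 expressing AcrB ((+)AcrB) and an isogenic acrB-deleted strain ((-)AcrB). Used to set the compound concentrations for synergy testing that produce no direct antibacterial effect.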

Cell membrane [4] = assay: Induction of inner membrane permeabilization in CCCP treated wild type Escherichia coli BW25113 measured after 10 mins by Di0C2(3) probe based fluorimetric method; settings: escherichia coli bw25113, 10 min; method in brief: as §1
[5] = target: T1, Multidrug efflux pump subunit AcrB (Escherichia coli (strain K12)); assay: Inhibition of AcrB in Escherichia coli BW25113 assessed as potentiation of erythromycin induced antibacterial activity by measuring fold change in erythromycin MIC at 32 ug/ml measured after 18 hrs by checkerboard titration method relative to erythromycin alone; settings: dose 32.0 µg/ml
[6] = target: T1, Multidrug efflux pump subunit AcrB (Escherichia coli (strain K12)); assay: Inhibition of AcrB in Escherichia coli BW25113 assessed as potentiation of chloramphenicol induced antibacterial activity by measuring fold change in chloramphenicol MIC at 256 ug/ml measured after 18 hrs by checkerboard titration method relative to chloramphenicol alone; settings: dose 256.0 µg/ml

- fold change (FC) [1]: 4
Compound: O=C(NCCc1ccc(O)c(O)c1)c1cc(O)c(O)c(O)c1

Compound: C[C@H](Cc1ccc(O)c(O)c1)[C@@H](C)Cc1ccc(O)c(O)c1 [MASOPROCOL]
- Activity (Cell membrane [2]): Toxic

- fold change (FC) [5]: 4
Compound: Cc1ccc(C(=O)NCCc2ccc(O)c(O)c2)cc1
- MIC [3]: 64 µg/mL (≈ 236 µM)
- Activity (Cell membrane [4]): Toxic

- fold change (FC) [6]: 8
Compound: Oc1ccc(CCCCc2cc(O)c(O)c(O)c2)cc1O
